{"source": "paper PMC5548968", "about": "(Clinical cancer research : an official journal of the …, 2016)", "key": {"[1]": {"system": "kinases containing a conserved cysteine residue that aligns with the Cys481 in BTK", "conditions": "cited from earlier work"}, "BTK": {"system": "BTK", "conditions": "read-out: IC50 BTK; as previously reported; cited from earlier work"}, "[2]": {"system": "BCR signaling (CD69 expression)", "assay_type": "in vivo, C57BL/6 mice", "conditions": "for effective dose (CD69 expression): oral gavage 0.1 to 30mg/kg, splenocytes 3 hours after dose, anti-IgM 18 h", "method_in_brief": "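Female C57BL/6 mice (5/group/dose) were gavaged with vehicle or test compound at 0.1–30mg/kg. Splenocytes were taken 3 hours later and stimulated with goat anti-mouse IgM at 10μg/mL for 18 hours (37°C, 5% CO2). After Fc blocking, cells were stained for CD19 and CD69, with 7-AAD to exclude dead cells. CD69 on >5,000 gated CD19+ cells per sample was measured by flow cytometry.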"}, "phospho-ERK(T202/Y204)": {"system": "phospho-ERK(T202/Y204)", "assay": "NSG primary CLL xenograft model, pERK in CLL cells from spleen", "assay_type": "in vivo, NSG mice", "conditions": "drinking water 0.3 or 0.16mg/mL, three weeks", "method_in_brief": "(§1)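 Human CLL patient MNCs were Ficoll-isolated and viably frozen. They were transferred at 1 × 10^8 cells/mouse into busulfan-primed NSG mice. Drinking-water dosing (0.3 or 0.16mg/mL; 0.06mg/mL in select experiments) started day −1, with vehicle controls. After 3 weeks, splenocytes were sieved, ACK-lysed, fixed (4% paraformaldehyde), permeabilised (90% methanol) and stained for pPLCγ2(Y759), pERK(T202/Y204) or Ki-67 against isotype controls. Mice were averaged per patient and compared by paired t-test.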"}, "human CLL cells [3]": {"system": "human CLL cells", "assay": "NSG primary CLL xenograft model, circulating CLL cell count per μL blood", "assay_type": "in vivo, NSG mice", "conditions": "drinking water, three weeks, whole blood", "method_in_brief": "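Whole blood came from CLL-engrafted NSG mice after 3 weeks of treated or vehicle drinking water started at busulfan priming (day −1). Absolute human CLL cells (CD45+/CD19+/CD5+) per μL were counted by flow cytometry with counting beads. Values are averages of 2–5 mice per donor patient, compared by paired t-test.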"}, "TEC": {"system": "TEC", "conditions": "read-out: concentration inhibiting TEC; biochemical kinase assays; cited from earlier work"}, "phospho-S6(S235/236) [4]": {"system": "phospho-S6(S235/236)", "assay": "in vitro phospho-flow in CLL patient MNCs, phospho-S6", "assay_type": "cell-based, human", "conditions": "1μM, one hour", "method_in_brief": "(§2)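 Primary CLL patient MNCs (n=5 patients) were treated in culture with or without 1μM test compound for 1 hour. Cells were fixed in 4% paraformaldehyde, permeabilised in 90% methanol and stained for phospho-PLCγ2(Y759), phospho-S6(S235/236) or phospho-p65(S529) with isotype controls. Flow cytometry gave the percent of CLL cells positive for each readout.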"}, "phospho-S6(S235/236) [5]": {"system": "phospho-S6(S235/236)", "assay_type": "in vivo, C57BL/6 mice", "conditions": "0.16mg/mL drinking water, one or four weeks, ex vivo anti-IgM", "method_in_brief": "(§3)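 C57BL/6 recipients received 1 × 10^7 Eμ-TCL1 leukemic cells. Drinking water with 0.16mg/mL test compound or vehicle began once blood CD5+/CD19+ cells reached ≥10%. After 1 or 4 weeks, splenocytes were stimulated ex vivo with anti-IgM. Cells were stained for B220, CD3, pPLCγ2(Y1217) (n=7/group) or pS6(S235/236) (n=14/group). Median fluorescence was read in B220+CD3− cells as % change versus vehicle, by normalised unpaired t-test.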"}, "phospho-BTK(Y223) [6]": {"system": "phospho-BTK(Y223)", "assay": "in vitro phospho-flow in CLL patient MNCs, phospho-BTK", "assay_type": "cell-based, human", "conditions": "1μM, one hour"}, "human CLL cells [7]": {"system": "human CLL cells", "assay": "NSG primary CLL xenograft model, tumor burden in the spleen", "assay_type": "in vivo, NSG mice", "conditions": "drinking water, three weeks", "method_in_brief": "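Spleen tumour burden in NSG mice engrafted with 1 × 10^8 primary CLL MNCs after busulfan priming. Mice got treated or vehicle drinking water from day −1 for 3 weeks. Homogenised, sieved, ACK-lysed splenocytes were surface-stained (CD45, CD19, CD3, CD5) and analysed by flow cytometry. Burden is the percentage of CLL cells among human CD45+ cells. Per-patient averages were compared by paired t-test.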"}, "phospho-PLCγ2(Y759)": {"system": "phospho-PLCγ2(Y759)", "assay": "NSG primary CLL xenograft model, pPLCγ2 in CLL cells from spleen", "assay_type": "in vivo, NSG mice", "conditions": "drinking water 0.3 or 0.16mg/mL, three weeks", "method_in_brief": "as §1"}, "ERBB4": {"system": "ERBB4", "conditions": "read-out: concentration inhibiting ERBB4; biochemical kinase assays; cited from earlier work"}, "[8]": {"system": "395 wild-type human kinases", "assay": "DiscoverRx KINOMEscan ATP site dependent competition binding assay, kinase panel", "conditions": "1μM compound"}, "ITK": {"molecular_target": "T1, ITK (Homo sapiens, UniProt Q08881)", "T1 sequence (Q08881 1-620)": "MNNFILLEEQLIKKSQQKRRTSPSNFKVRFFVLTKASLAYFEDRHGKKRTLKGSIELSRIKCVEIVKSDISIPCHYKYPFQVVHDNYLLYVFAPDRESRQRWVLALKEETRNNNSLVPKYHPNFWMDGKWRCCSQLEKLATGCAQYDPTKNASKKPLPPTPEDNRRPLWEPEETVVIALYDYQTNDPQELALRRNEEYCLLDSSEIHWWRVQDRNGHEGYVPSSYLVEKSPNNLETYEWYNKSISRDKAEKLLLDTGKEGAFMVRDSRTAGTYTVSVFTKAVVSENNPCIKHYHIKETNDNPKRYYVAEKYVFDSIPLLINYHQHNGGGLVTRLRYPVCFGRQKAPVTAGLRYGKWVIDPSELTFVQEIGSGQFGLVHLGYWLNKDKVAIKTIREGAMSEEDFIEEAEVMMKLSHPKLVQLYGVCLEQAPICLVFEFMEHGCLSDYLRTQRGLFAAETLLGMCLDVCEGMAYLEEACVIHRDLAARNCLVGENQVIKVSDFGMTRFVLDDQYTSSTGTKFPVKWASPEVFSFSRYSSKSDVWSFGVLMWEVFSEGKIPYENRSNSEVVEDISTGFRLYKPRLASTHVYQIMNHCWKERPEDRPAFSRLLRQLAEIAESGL", "assay": "DiscoverRx KINOMEscan competition binding assay, ITK", "conditions": "1μM compound"}, "phospho-BTK(Y223) [9]": {"system": "phospho-BTK(Y223)", "assay_type": "in vivo, C57BL/6 mice", "conditions": "0.16mg/mL drinking water, one or four weeks, ex vivo anti-IgM"}, "human CLL cells [10]": {"system": "human CLL cells", "assay": "NSG primary CLL xenograft model, CLL cell proliferation", "assay_type": "in vivo, NSG mice", "conditions": "drinking water, three weeks, spleen", "method_in_brief": "as §1"}, "murine BTK": {"molecular_target": "murine BTK (Mus musculus, UniProt P35991)", "sequence (P35991 whole entry)": "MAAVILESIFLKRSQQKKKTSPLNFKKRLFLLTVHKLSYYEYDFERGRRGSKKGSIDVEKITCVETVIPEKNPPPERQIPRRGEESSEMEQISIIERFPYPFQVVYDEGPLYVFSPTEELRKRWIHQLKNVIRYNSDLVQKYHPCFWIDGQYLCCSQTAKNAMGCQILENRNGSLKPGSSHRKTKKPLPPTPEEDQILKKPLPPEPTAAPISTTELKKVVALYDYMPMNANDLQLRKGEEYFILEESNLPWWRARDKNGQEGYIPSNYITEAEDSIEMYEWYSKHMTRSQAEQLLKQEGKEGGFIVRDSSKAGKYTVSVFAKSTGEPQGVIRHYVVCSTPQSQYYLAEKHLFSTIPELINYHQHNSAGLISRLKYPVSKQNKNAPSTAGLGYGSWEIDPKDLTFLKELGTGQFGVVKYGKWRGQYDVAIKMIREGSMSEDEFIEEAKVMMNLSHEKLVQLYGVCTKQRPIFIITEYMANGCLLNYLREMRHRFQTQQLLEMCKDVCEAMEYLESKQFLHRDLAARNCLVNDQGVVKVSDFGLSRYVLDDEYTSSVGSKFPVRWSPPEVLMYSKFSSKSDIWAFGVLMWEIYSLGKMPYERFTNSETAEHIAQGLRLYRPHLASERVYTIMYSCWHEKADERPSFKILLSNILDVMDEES", "assay": "BTK occupancy probe ELISA, TCL1 adoptive transfer model splenocytes", "assay_type": "in vivo", "conditions": "0.16mg/mL drinking water, one or four weeks"}, "phospho-PLCγ2(Y1217)": {"system": "phospho-PLCγ2(Y1217)", "assay_type": "in vivo, C57BL/6 mice", "conditions": "0.16mg/mL drinking water, one or four weeks, ex vivo anti-IgM", "method_in_brief": "as §3"}, "phospho-p65(S529)": {"system": "phospho-p65(S529)", "assay": "in vitro phospho-flow in CLL patient MNCs, phospho-NF-κB p65", "assay_type": "cell-based, human", "conditions": "1μM, one hour", "method_in_brief": "as §2"}, "[11]": {"system": "BCR stimulation by anti-IgM (CD69) in CLL patient MNCs", "assay_type": "cell-based, human", "conditions": "1μM pretreatment 3 hours, anti-IgM 18 h"}}, "note": "pIC50: −log10 of the molar value.", "data": [{"smiles": "C=CC(=O)N1CCC[C@@H](n2nc(-c3ccc(Oc4ccccc4)cc3)c3c(N)ncnc32)C1", "note": "[ibrutinib, reference compound]", "values": [{"measurement": "IC50 values for all ten kinases with the conserved cysteine", "setting": "[1]", "value": "low nanomolar range"}, {"measurement": "pIC50", "setting": "BTK", "value": 8.82}, {"measurement": "effective dose (CD69 expression)", "setting": "[2]", "value": 2.9, "unit": "mg/kg"}]}, {"smiles": "CC#CC(=O)N1CCC[C@H]1c1nc(-c2ccc(C(=O)Nc3ccccn3)cc2)c2c(N)nccn12", "note": "[acalabrutinib, Acalabrutinib]", "values": [{"measurement": "median change in phosphorylation of ERK vs vehicle", "setting": "phospho-ERK(T202/Y204)", "value": "−79", "unit": "%"}, {"measurement": "median change in CLL cells per μL of blood vs vehicle", "setting": "human CLL cells [3]", "value": "+0.76%"}, {"measurement": "pIC50", "setting": "TEC", "value": "[…]"}, {"measurement": "pIC50", "setting": "BTK", "value": 8.29}, {"measurement": "median change in phosphorylation of S6", "setting": "phospho-S6(S235/236) [4]", "value": "−20", "unit": "%"}, {"measurement": "median change in pS6 induction vs vehicle", "setting": "phospho-S6(S235/236) [5]", "value": "−35", "unit": "%"}, {"measurement": "median change in MFI of pBTK (autophosphorylation site)", "setting": "phospho-BTK(Y223) [6]", "value": "−15", "unit": "%"}, {"measurement": "median change in human CLL cells in the murine spleen (tumor burden) vs vehicle", "setting": "human CLL cells [7]", "value": "−33", "unit": "%"}, {"measurement": "median change in phosphorylation of PLCγ2 vs vehicle", "setting": "phospho-PLCγ2(Y759)", "value": "−68", "unit": "%"}, {"measurement": "pIC50", "setting": "ERBB4", "value": "> 7.00"}, {"measurement": "binding across kinase panel", "setting": "[8]", "value": "Minimal binding outside of BTK"}, {"measurement": "inhibition of ITK", "setting": "ITK", "value": "not significantly inhibited"}, {"measurement": "effective dose (CD69 expression)", "setting": "[2]", "value": 1.3, "unit": "mg/kg"}, {"measurement": "inhibition of BCR signaling (CD69 expression) compared with ibrutinib", "setting": "[2]; oral, 1mg/kg and 3mg/kg", "value": "significantly more than ibrutinib"}, {"measurement": "median change in auto-phosphorylation of BTK vs vehicle", "setting": "phospho-BTK(Y223) [9]", "value": "−31", "unit": "%"}, {"measurement": "median change in Ki67 (CLL cell proliferation) vs vehicle", "setting": "human CLL cells [10]", "value": "−50", "unit": "%"}, {"measurement": "drug occupancy of murine BTK", "setting": "murine BTK", "value": "≥ 90", "unit": "%"}, {"measurement": "median change in phosphorylation of PLCγ2 vs vehicle", "setting": "phospho-PLCγ2(Y1217)", "value": "−22", "unit": "%"}, {"measurement": "median change in phosphorylation of NF-κB (p65)", "setting": "phospho-p65(S529)", "value": "−26", "unit": "%"}, {"measurement": "prevention of BCR stimulation by anti-IgM (CD69)", "setting": "[11]", "value": "significantly prevented BCR stimulation"}]}]}
